Laboratory results reported in PMC3254186 (Frontiers in Pharmacology, 2011).

Tests used:
Format in all cases: cell-based
Kir2.3 [1] = target: T1, Kir2.3 (Homo sapiens, UniProt P48050); assay: Whole-cell patch clamp, T-REx-HEK-293-Kir2.3 cells
T1 sequence (P48050 1-445): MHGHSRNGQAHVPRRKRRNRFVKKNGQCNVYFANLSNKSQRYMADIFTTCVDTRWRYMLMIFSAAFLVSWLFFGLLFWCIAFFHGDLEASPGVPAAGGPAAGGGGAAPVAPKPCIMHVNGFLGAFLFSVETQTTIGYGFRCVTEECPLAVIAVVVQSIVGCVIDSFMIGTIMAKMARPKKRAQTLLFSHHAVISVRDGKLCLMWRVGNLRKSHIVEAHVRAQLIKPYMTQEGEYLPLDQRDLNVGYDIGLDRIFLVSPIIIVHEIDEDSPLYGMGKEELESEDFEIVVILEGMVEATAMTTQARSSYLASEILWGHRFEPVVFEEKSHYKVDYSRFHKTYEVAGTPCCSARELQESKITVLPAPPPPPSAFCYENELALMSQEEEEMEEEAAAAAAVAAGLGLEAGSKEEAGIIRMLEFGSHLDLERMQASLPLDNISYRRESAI
How it was run: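 Monoclonal T-REx-HEK-293-Kir2.3 cells were patched after overnight induction with tetracycline (1 μg/mL). Pipette: 135 mM KCl, 1 mM MgCl2 (reduced against rundown), 1 mM EGTA, 10 mM HEPES, 2 mM Na2ATP, pH 7.3. Bath: 135 mM NaCl, 5 mM KCl, pH 7.4. Held at −75 mV and ramped −120 to 120 mV every 5 s, at 20–23°C. Test compound was bath-applied, then 2 mM BaCl2. CRC n = 4–6. τ taken from the time course.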

Kir3.1/3.2 (GIRK) = target: T2, Kir3.1/3.2 (GIRK) (Homo sapiens, UniProt P48051+P48549); assay: Whole-cell patch clamp, Kir3.1/3.2 in transfected HEK-293 cells
T2 sequence (P48549 1-501): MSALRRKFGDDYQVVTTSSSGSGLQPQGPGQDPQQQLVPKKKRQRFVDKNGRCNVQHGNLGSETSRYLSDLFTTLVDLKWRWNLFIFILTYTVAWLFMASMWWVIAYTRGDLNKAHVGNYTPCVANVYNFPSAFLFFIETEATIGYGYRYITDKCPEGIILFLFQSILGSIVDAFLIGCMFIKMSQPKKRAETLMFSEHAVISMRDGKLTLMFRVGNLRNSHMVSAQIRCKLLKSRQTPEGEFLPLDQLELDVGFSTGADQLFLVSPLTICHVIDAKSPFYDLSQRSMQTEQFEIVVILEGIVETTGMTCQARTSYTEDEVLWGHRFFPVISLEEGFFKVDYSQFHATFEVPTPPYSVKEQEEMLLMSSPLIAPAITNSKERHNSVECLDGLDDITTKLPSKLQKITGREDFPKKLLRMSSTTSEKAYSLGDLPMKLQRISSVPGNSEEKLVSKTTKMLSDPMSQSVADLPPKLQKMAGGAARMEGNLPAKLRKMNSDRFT
T2 sequence (P48051 1-423): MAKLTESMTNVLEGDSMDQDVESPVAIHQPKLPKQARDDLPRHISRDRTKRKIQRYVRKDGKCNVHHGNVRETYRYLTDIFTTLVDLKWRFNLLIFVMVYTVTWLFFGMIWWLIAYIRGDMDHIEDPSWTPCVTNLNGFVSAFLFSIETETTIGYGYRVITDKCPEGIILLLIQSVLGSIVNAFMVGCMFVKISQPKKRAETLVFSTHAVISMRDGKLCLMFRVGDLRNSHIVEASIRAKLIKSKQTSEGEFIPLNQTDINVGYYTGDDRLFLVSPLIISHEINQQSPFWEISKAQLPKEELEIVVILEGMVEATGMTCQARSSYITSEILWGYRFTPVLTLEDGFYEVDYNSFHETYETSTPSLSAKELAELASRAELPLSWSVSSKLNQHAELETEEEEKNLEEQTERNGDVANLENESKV
How it was run: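 HEK-293 cells were transiently co-transfected with channel plus an EGFP marker (Lipofectamine). Pipette: 135 mM KCl, 2 mM MgCl2, 1 mM EGTA, 10 mM HEPES, 2 mM Na2ATP, pH 7.3. Bath: 135 mM NaCl, 5 mM KCl, pH 7.4; some runs used 50 mM KCl. Held at −75 mV and ramped −120 to 120 mV every 5 s, at 20–23°C. Test compound was bath-applied for 2–10 min, then 2 mM BaCl2. CRC n = 4–7. τ taken from the time course.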

Kir3.1/3.4 = target: T3, Kir3.1/3.4 (Homo sapiens, UniProt P48544+P48549); assay: Two-electrode voltage clamp in Xenopus oocytes, Kir3.1/3.4; settings: TEVC oocytes, 25 μM, mean ± SEM, n = 6
T3 sequence (P48549 1-501): T2 sequence (P48549 1-501)
T3 sequence (P48544 1-419): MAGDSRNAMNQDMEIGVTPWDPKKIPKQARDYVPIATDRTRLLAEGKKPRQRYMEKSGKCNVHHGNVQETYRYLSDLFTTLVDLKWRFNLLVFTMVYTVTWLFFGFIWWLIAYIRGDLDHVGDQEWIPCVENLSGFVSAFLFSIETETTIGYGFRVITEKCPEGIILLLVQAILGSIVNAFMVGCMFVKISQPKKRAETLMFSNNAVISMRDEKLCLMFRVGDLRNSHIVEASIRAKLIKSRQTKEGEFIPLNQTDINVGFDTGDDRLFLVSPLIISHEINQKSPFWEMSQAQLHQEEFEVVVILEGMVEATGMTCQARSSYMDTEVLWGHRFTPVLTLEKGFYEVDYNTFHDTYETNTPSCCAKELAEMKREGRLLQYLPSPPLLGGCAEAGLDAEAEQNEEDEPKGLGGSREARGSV
How it was run: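 Xenopus oocytes were injected with Kir3.1/3.2 or Kir3.1/3.4 cRNA and voltage-clamped with two electrodes at 20–23°C, with current at −80 mV followed over time. The bath was switched from K+-free to 90 mM K+ to activate the channel. Test compound in 90K was applied continuously at graded concentrations, then 2 mM Ba2+ was added. A final 0K switch measured leak. Time constant derived (n = 6 at 25 μM). Percent inhibition n = 4–6.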

Kir2.3 [2] = target: T1, Kir2.3; assay: Two-electrode voltage clamp in Xenopus oocytes, Kir2.3
How it was run: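 Stage V–VI Xenopus oocytes were defolliculated with 1 mg/mL collagenase and injected with 0.5–10 ng cRNA. They were kept at 16°C in modified L-15 for 24–72 h. Two-electrode voltage clamp at 20–23°C: held at −75 mV and stepped to −120 mV for 200 ms every 5 s, with current at −120 mV tracked over time. Test compound (50 μM) was perfused, then 2 mM Ba2+. Time constant of inhibition derived.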

`Cc1ccc(OCC(O)Cn2c(=N)n(Cc3ccccc3)c3ccccc32)cc1` (centres unmarked) [Compound 1, 1-(3-benzyl-2-imino-2,3-dihydro-1H-benzo[d]imidazol-1-yl)-3-(p-tolyloxy)propan-2-ol] was tested, and the IC50 (Kir2.3 [1]; IC50 Kir2.3, whole-cell patch clamp, T-REx-HEK-293-Kir2.3) was roughly 1 µM, the “time constant for inhibition of Kir2.3” value (Kir2.3 [1]; whole-cell patch clamp, 30 μM, mean ± SEM, n = 4) was 23 ± 2 s and the IC50 (Kir3.1/3.2 (GIRK)) was 1.3 µM. The “inhibition of GIRK” value (Kir3.1/3.2 (GIRK); whole-cell patch clamp, HEK-293, 30 μM bath application) was “near complete inhibition”, the “time constant of inhibition of Kir3.1/3.2” value (Kir3.1/3.2 (GIRK); whole-cell patch clamp, HEK-293, 30 μM, mean ± SEM, n = 5) was 16 ± 1 s and the “time constant (τ) for inhibition of Kir3.1/3.4 currents” value (Kir3.1/3.4) was 27 ± 5 s. The “time constant (τ) of Kir2.3 inhibition” value (Kir2.3 [2]; TEVC oocytes, 50 μM, n = 7) was 154 ± 32 s and the inhibition at 50 µM (Kir2.3 [2]; read-out: inhibition of Kir2.3) was 80.9 ± 5%.
